Measurements: ChEMBL document CHEMBL1127788, “Iodinated 2-aminotetralins and 3-amino-1-benzopyrans: ligands for dopamine D2 and D3 receptors” (J Med Chem, 1994)
pKi: −log10 of the molar value.

Key:
[1] = molecular target: T1, 5-hydroxytryptamine receptor 1A (Rattus norvegicus, UniProt P19327); assay: Tested for the inhibitory activity against 5-hydroxytryptamine 1A receptor in rat hippocampal; assay type: tissue-based, Hippocampus
T1 sequence (P19327 whole entry): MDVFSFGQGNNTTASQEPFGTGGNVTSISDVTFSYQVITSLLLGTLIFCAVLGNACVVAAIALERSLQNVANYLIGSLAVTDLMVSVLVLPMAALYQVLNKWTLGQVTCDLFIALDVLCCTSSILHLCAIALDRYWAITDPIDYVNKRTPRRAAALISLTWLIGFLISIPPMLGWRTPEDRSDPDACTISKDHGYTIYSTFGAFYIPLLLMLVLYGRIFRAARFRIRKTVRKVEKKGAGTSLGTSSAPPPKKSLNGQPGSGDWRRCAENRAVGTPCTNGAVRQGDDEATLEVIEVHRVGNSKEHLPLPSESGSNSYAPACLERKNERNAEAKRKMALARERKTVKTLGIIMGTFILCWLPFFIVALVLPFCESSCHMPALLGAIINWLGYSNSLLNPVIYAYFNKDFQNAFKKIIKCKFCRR
Method in brief: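 Rat hippocampal homogenate in ice-cold 50 mM Tris-HCl pH 7.4, spun at 20000g for 20 min. Pellet lysed in water, preincubated at 37 °C to remove endogenous serotonin, then resuspended in Tris with 2 mM MgCl2. Nonspecific binding: 10 μM 5-HT. Filtration, γ counting, Ki by LIGAND fit.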

D(2) dopamine receptor [2] = molecular target: T2, D(2) dopamine receptor (Homo sapiens, UniProt P14416); assay: Tested for the inhibitory activity against Dopamine D2 receptor in infected Sf9 cells; assay type: cell-based
T2 sequence (P14416 whole entry): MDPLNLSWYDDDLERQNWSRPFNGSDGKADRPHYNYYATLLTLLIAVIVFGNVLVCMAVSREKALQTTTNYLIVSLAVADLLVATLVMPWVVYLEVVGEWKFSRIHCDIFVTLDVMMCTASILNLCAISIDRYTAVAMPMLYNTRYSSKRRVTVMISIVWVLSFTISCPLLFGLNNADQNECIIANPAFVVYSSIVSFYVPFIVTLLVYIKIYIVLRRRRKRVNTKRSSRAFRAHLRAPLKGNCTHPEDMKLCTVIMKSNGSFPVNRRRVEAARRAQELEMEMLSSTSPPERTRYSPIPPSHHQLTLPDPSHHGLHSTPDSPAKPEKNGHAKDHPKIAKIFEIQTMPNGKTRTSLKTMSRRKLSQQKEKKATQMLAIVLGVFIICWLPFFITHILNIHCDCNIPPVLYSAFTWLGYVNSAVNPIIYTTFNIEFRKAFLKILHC
Method in brief: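 Membranes from Sf9 cells infected with AcMNPVrD2 baculovirus (non-G-protein coupled, low-affinity D2). Drugs up to 10^-5 M displace 0.1 nM [125I]-NCQ298 in 50 mM Tris pH 7.4, 120 mM NaCl, protease inhibitors, BSA 1 mg/mL. Incubation 30 min at 37 °C, filtration, gamma counting. Nonspecific binding with 10 μM (+)-butaclamol or 1 μM 7-OH-DPAT. Ki by nonlinear least-squares fitting.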

D(3) dopamine receptor = D(3) dopamine receptor (Homo sapiens, UniProt P35462); assay: Tested for the inhibitory activity against Dopamine D3 receptor in infected Sf9 cells; assay type: cell-based
Sequence of D(3) dopamine receptor (P35462 whole entry): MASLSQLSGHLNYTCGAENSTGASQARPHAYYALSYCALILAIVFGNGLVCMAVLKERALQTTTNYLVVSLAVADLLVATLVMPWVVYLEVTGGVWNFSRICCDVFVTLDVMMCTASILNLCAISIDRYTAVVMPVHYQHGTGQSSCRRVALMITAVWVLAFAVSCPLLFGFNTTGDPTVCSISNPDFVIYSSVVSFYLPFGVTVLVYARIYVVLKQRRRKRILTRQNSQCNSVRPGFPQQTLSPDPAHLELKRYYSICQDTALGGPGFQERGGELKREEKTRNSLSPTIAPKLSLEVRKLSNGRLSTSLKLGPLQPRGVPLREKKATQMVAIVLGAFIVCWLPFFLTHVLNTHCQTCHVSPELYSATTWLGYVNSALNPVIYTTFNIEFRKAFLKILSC
Method in brief: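 Membranes from Sf9 cells infected with AcMNPVrD3, in 50 mM Tris pH 7.4 with 120 mM NaCl, protease inhibitors and BSA 1 mg/mL. Nonspecific binding: 10 μM (+)butaclamol or 1 μM 7-OH-DPAT. Filtration onto PEI-soaked glass fiber, γ counting, LIGAND nonlinear fit.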

[3] = molecular target: T3, Sigma non-opioid intracellular receptor 1 (Rattus norvegicus, UniProt Q9R0C9); assay: Tested for the inhibitory activity against sigma receptor rat cerebellar
T3 sequence (Q9R0C9 whole entry): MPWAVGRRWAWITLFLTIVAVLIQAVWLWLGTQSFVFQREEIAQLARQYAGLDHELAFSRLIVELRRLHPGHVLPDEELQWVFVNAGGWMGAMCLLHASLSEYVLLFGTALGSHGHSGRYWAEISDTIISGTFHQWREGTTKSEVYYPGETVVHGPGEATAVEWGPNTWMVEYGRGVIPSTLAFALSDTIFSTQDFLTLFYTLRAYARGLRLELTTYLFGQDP
Method in brief: (§1)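 Rat cerebellar homogenate (65–75 μg) with 0.3–0.5 nM [125I]-S-(-)-trans-7-OH-PIPAT plus 15 nM spiperone and varying inhibitor, 20 min at 25 °C. Nonspecific binding: 10 μM haloperidol. Vacuum filtration through PEI-presoaked glass fiber filters, washed with ice-cold 50 mM Tris-HCl pH 7.4.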

D(2) dopamine receptor [4] = molecular target: T2, D(2) dopamine receptor; assay: Tested for the inhibitory activity against D2H (high-affinity states) receptor in infected HEK 293 cells.; assay type: cell-based, HEK293
Method in brief: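 Competition binding on membranes of HEK293 cells expressing dopamine D2 receptors in high-affinity (G-protein coupled) states. Radioligand [125I]-R-(+)-trans-7-OH-PIPAT. […] Ki from iterative nonlinear least-squares curve fitting.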

[5] = molecular target: T3, Sigma non-opioid intracellular receptor 1; assay: tested for the inhibitory activity against sigma receptor rat cerebellar; method in brief: as §1

SMILES | pKi [1] | pKi (D(2) dopamine receptor [2]) | pKi (D(3) dopamine receptor) | pKi [3] | pKi (D(2) dopamine receptor [4]) | pKi [5]
CCCN(C/C=C/I)C1COc2ccc(O)cc2C1 (centres undefined) | 6.21 | 6.11 | 8.17 | < 5.00 | – | –
CCCN(C/C=C/I)C1CCc2cc(O)ccc2C1 (centres undefined) | 6.53 | 6.26 | 8.66 | 7.55 | 8.01 | –
CCCN(C/C=C/I)C1CCc2ccc(O)cc2C1 (centres undefined) | – | 6.58 | – | 8.49 | 8.18 | –
Oc1ccc2c(c1)CC(NC/C=C/I)CC2 (centres undefined) | – | – | 7.52 | – | – | 8.77
CCCN(C/C=C/I)C1COc2c(O)cccc2C1 (centres undefined) | 5.90 | < 5.30 | 7.50 | 6.31 | – | –
CCCN(C/C=C/I)C1CCc2c(O)cccc2C1 (centres undefined) | 7.32 | 6.49 | 9.00 | 5.91 | 8.44 | –
CCCN(CCC)C1CCc2ccc(O)cc2C1 (centres undefined) | – | – | – | 7.63 | – | –
